From the M2OR odorant receptor database
Changes are numbered by the printed parent chain.

How the values were obtained:
Conditions in all cases: stereoisomer not certain
OR4S2 (Homo sapiens) = biological target: T1, OR4S2 (Homo sapiens) (UniProt Q8NH73)
T1 sequence (whole entry): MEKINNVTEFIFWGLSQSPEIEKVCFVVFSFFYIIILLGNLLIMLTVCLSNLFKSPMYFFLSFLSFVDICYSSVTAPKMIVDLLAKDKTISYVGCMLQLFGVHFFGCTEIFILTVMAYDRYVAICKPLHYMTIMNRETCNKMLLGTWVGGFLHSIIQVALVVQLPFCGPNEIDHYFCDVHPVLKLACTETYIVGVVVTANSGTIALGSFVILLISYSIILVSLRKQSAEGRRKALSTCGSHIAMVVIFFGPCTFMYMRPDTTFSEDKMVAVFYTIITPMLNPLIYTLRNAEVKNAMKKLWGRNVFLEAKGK
In short: (§1)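 Values were gathered from published papers (main text and supplementary material), with extra details requested from the original authors when needed, and checked for typos and inconsistencies. Each receptor–molecule pair is called responsive (active) if the original authors judged the measured signal statistically different from baseline, and non-responsive (inactive) otherwise. Assay methods varied by source, often transient mammalian cell-line luciferase assays. Recorded details include cell line, G-protein, co-transfected protein and tags.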

OR4X1 (Homo sapiens) = biological target: T2, OR4X1 (Homo sapiens) (UniProt Q8NH49)
T2 sequence (whole entry): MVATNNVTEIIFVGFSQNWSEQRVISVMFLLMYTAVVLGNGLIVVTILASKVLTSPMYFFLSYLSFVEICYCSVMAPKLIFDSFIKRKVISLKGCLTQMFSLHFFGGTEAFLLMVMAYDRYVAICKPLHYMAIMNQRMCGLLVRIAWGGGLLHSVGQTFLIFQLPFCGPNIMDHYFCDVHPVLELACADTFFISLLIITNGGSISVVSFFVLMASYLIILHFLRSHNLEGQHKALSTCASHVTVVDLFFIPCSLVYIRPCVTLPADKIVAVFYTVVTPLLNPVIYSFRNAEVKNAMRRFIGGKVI
In short: as §1

OR4X2 (Homo sapiens) = biological target: T3, OR4X2 (Homo sapiens) (UniProt Q8NGF9)
T3 sequence (whole entry): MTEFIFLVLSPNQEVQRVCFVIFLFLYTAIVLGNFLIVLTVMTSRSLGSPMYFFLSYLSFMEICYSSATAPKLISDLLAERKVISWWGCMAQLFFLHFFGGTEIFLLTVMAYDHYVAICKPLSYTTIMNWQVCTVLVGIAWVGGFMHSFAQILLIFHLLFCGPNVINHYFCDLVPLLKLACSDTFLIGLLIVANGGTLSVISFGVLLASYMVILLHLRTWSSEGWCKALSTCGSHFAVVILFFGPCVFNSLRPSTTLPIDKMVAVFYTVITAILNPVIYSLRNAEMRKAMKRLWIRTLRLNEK
In short: as §1

OR51A2 (Homo sapiens) = biological target: T4, OR51A2 (Homo sapiens) (UniProt Q8NGJ7)
T4 sequence (whole entry): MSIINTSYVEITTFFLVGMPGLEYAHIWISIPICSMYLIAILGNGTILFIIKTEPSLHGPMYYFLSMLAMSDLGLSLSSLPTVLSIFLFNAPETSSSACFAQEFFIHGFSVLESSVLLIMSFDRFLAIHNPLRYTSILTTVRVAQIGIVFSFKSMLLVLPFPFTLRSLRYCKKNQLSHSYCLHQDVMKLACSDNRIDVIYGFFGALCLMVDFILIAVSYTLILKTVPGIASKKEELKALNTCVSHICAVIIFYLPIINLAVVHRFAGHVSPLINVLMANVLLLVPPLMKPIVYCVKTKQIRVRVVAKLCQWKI
In short: as §1

OR51A4 (Homo sapiens) = biological target: T5, OR51A4 (Homo sapiens) (UniProt Q8NGJ6)
T5 sequence (whole entry): T4 sequence (whole entry) with G59E, T94I, S97N, S167N, P227L, E235Q, G267R, M288T, K289N, W311R
In short: as §1

OR51A7 (Homo sapiens) = biological target: T6, OR51A7 (Homo sapiens) (UniProt Q8NH64)
T6 sequence (whole entry): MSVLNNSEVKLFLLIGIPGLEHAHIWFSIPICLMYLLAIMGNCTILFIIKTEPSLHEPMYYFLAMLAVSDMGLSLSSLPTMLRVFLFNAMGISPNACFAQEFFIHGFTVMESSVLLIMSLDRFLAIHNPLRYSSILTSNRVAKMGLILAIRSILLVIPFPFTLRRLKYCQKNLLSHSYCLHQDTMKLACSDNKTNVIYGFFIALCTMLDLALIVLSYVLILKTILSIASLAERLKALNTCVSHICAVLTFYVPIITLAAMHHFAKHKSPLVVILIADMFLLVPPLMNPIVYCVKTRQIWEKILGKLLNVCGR
In short: as §1

OR51B2 (Homo sapiens) = biological target: T7, OR51B2 (Homo sapiens) (UniProt Q9Y5P1)
T7 sequence (whole entry): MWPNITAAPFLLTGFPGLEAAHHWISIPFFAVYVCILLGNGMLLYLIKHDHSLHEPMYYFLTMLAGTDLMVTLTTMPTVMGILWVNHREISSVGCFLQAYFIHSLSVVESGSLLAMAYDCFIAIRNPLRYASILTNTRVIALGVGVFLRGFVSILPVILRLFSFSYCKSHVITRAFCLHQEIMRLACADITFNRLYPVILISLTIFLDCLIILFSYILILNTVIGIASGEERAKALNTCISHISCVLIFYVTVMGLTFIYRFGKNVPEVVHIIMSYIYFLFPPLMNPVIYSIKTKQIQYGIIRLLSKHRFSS
In short: as §1

OR51B4 (Homo sapiens) = biological target: T8, OR51B4 (Homo sapiens) (UniProt Q9Y5P0)
T8 sequence (whole entry): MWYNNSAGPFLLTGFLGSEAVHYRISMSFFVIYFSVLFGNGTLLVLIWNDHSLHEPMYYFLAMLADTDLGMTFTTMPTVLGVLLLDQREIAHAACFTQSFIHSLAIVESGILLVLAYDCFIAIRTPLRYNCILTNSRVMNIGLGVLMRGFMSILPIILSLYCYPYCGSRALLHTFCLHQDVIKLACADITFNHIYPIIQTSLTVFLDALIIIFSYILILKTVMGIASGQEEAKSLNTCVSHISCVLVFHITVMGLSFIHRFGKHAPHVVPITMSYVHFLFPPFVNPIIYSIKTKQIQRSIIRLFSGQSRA
In short: as §1

OR51B5 (Homo sapiens) = biological target: T9, OR51B5 (Homo sapiens) (UniProt Q9H339)
T9 sequence (whole entry): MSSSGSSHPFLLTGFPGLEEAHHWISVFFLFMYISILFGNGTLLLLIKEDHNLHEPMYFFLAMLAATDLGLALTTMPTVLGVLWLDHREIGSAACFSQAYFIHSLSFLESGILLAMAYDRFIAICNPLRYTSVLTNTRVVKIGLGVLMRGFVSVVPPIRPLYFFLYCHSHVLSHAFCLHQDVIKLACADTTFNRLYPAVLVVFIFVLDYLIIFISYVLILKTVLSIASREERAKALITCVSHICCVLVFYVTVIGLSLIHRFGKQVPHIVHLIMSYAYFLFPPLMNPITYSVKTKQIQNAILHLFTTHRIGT
In short: as §1

OR51B6 (Homo sapiens) = biological target: T10, OR51B6 (Homo sapiens) (UniProt Q9H340)
T10 sequence (whole entry): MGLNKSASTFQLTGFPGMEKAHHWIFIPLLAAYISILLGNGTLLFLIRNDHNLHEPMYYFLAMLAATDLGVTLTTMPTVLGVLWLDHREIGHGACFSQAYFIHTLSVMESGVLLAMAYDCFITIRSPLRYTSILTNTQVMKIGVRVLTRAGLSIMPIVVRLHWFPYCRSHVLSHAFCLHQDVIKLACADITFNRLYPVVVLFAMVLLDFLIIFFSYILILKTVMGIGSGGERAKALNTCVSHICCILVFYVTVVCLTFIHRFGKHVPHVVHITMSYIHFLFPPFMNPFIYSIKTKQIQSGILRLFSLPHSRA
In short: as §1

Measured: odorant receptor agonist call

CCCCCC(=O)C(C)C(C)=O (stereo not drawn)
inactive: OR4S2 (Homo sapiens) | OR4X1 (Homo sapiens) | OR4X2 (Homo sapiens) | OR51A2 (Homo sapiens) | OR51A4 (Homo sapiens) | OR51A7 (Homo sapiens) | OR51B2 (Homo sapiens) | OR51B4 (Homo sapiens) | OR51B5 (Homo sapiens) | OR51B6 (Homo sapiens)

CC1=NC(C)C(C)S1 (stereo not drawn)
inactive: OR4S2 (Homo sapiens) | OR4X1 (Homo sapiens) | OR4X2 (Homo sapiens) | OR51A2 (Homo sapiens) | OR51A4 (Homo sapiens) | OR51A7 (Homo sapiens) | OR51B2 (Homo sapiens) | OR51B4 (Homo sapiens) | OR51B5 (Homo sapiens) | OR51B6 (Homo sapiens)

CCCCCCCCCCCCCCC(=O)O
inactive: OR51B5 (Homo sapiens)

CCCCCCCCC(=O)O
inactive: OR51A4 (Homo sapiens)

CCCO
inactive: OR51B5 (Homo sapiens)

CCCCCCCCCCCCCCCCCC(=O)OCC
inactive: OR51B5 (Homo sapiens)

CCCCCCC=CCCC=O
inactive: OR4S2 (Homo sapiens) | OR4X1 (Homo sapiens) | OR4X2 (Homo sapiens) | OR51A2 (Homo sapiens) | OR51A4 (Homo sapiens) | OR51A7 (Homo sapiens) | OR51B2 (Homo sapiens) | OR51B4 (Homo sapiens) | OR51B5 (Homo sapiens) | OR51B6 (Homo sapiens)

CC1CCCCCCCCCCCCC(=O)C1 (stereo not drawn)
inactive: OR4S2 (Homo sapiens) | OR4X1 (Homo sapiens) | OR4X2 (Homo sapiens) | OR51A2 (Homo sapiens) | OR51A4 (Homo sapiens) | OR51A7 (Homo sapiens) | OR51B2 (Homo sapiens) | OR51B4 (Homo sapiens) | OR51B5 (Homo sapiens) | OR51B6 (Homo sapiens)

CCCCCCCC(=O)OC
inactive: OR51B5 (Homo sapiens)

CCCCCCC(=O)[O-].[H+]
inactive: OR51B5 (Homo sapiens)

CCC(S)C(C)CO (stereo not drawn)
inactive: OR4S2 (Homo sapiens) | OR4X1 (Homo sapiens) | OR4X2 (Homo sapiens) | OR51A2 (Homo sapiens) | OR51A4 (Homo sapiens) | OR51A7 (Homo sapiens) | OR51B2 (Homo sapiens) | OR51B4 (Homo sapiens) | OR51B5 (Homo sapiens) | OR51B6 (Homo sapiens)

CCC1OC(=O)C(O)=C1C (stereo not drawn)
inactive: OR4S2 (Homo sapiens) | OR4X1 (Homo sapiens) | OR4X2 (Homo sapiens) | OR51A2 (Homo sapiens) | OR51A4 (Homo sapiens) | OR51A7 (Homo sapiens) | OR51B2 (Homo sapiens) | OR51B4 (Homo sapiens) | OR51B5 (Homo sapiens) | OR51B6 (Homo sapiens)

CCCCCCCCCC(=O)OCC
inactive: OR51B5 (Homo sapiens)

CCC1OC(C)=C(O)C1=O (stereo not drawn)
inactive: OR4S2 (Homo sapiens) | OR4X1 (Homo sapiens) | OR4X2 (Homo sapiens) | OR51A2 (Homo sapiens) | OR51A4 (Homo sapiens) | OR51A7 (Homo sapiens) | OR51B2 (Homo sapiens) | OR51B4 (Homo sapiens) | OR51B5 (Homo sapiens) | OR51B6 (Homo sapiens)

CCCCCCCCCCCCCCCC(=O)OC
inactive: OR51B5 (Homo sapiens)
